# Laboratory results published in ChEMBL document CHEMBL3853270, “Influence of Birch Bark Triterpenes on Keratinocytes and Fibroblasts from Diabetic and Nondiabetic Donors” (2016).
# Activity calls are given as the source filed them. The rule behind the calls is not given here.
# What was measured:
# Keratinocyte [1] = test: Effect on pro-inflammatory related gene expression in diabetic adult human primary keratinocytes assessed as IL1B mRNA levels at 9.81 uM after 6 hrs by qPCR analysis; type: functional
# Keratinocyte [2] = test: Effect on pro-inflammatory related gene expression in non-diabetic adult human primary keratinocytes assessed as TNF mRNA levels at 9.81 uM after 6 hrs by qPCR analysis; type: functional
# Keratinocyte [3] = test: Effect on pro-inflammatory related gene expression in non-diabetic adult human primary keratinocytes assessed as IL6 mRNA levels at 1.96 uM after 6 hrs by qPCR analysis; type: functional
# Fibroblast [4] = test: Effect on antiinflammatory related gene expression in non-diabetic young human primary fibroblasts assessed as SOCS3 mRNA levels at 1.96 uM after 6 hrs by qPCR analysis; type: functional
# How it was run: (§1)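 Primary dermal fibroblasts from one nondiabetic young, one nondiabetic adult and one diabetic adult donor; 320 000 cells per sample, 6 h at 1.96 or 9.81 μM. RNA measured on a high-throughput qPCR chip. Fold change versus 0.1% DMSO control, four independent experiments, SD, one-way ANOVA with Bonferroni post-test.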
# Keratinocyte [5] = test: Effect on growth factor related gene expression in diabetic adult human primary keratinocytes assessed as VEGFA mRNA levels at 1.96 uM after 6 hrs by qPCR analysis; type: functional
# How it was run: (§2)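 Primary human keratinocytes (nondiabetic young or adult, diabetic adult donors) were exposed to compound for 6 h, with 0.1% DMSO as solvent control. Total RNA came from 400 000 cells per sample and was assayed on a Fluidigm Biomark high-throughput qPCR chip. Results are fold change vs solvent control, from 2−4 independent experiments on two donors per group, with SD. Groups were compared by one-way ANOVA with Bonferroni post-test.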
# Fibroblast [6] = test: Effect on chemokines related gene expression in non-diabetic adult human primary fibroblasts assessed as IL8 mRNA levels at 1.96 uM after 6 hrs by qPCR analysis; type: functional
# Fibroblast [7] = test: Effect on MMP1 mRNA expression levels in diabetic adult human primary fibroblasts at 9.81 uM after 6 hrs by qPCR analysis; type: functional; how it was run: as §1
# Keratinocyte [8] = test: Effect on pro-inflammatory related gene expression in diabetic adult human primary keratinocytes assessed as PTGS2 mRNA levels at 1.96 uM after 6 hrs by qPCR analysis; type: functional
# Keratinocyte [9] = test: Effect on pro-inflammatory related gene expression in non-diabetic young human primary keratinocytes assessed as PTGS2 mRNA levels at 9.81 uM after 6 hrs by qPCR analysis; type: functional
# [10] = target: Transforming protein RhoA (Homo sapiens) (UniProt P61586); test: Activation of RhoA in human diabetic primary keratinocytes at 10 nM after 3 hrs by immunoblot method
# Transforming protein RhoA (Homo sapiens), sequence (P61586 whole entry): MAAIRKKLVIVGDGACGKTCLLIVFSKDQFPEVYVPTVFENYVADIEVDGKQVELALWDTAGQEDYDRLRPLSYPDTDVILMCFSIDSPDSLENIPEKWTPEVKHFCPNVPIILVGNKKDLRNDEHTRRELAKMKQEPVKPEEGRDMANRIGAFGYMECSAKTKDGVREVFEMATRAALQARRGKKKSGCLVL
# How it was run: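 Keratinocytes from a diabetic adult donor; incubation 3 h for RhoA, 20 min for Cdc42 and Rac1. Lysates made in glycerol/Tris pH 7.4/NaCl/NP-40/MgCl2/PMSF buffer, spun at 4 °C. Active GTP-bound form pulled down on glutathione-sepharose with GST-Rhotekin (RhoA) or GST-PAK (Cdc42, Rac1) for 1 h at 4 °C. Total and pulled-down protein read by immunoblot with ECL; n = 3.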
# Keratinocyte [11] = test: Effect on growth factor related gene expression in non-diabetic young human primary keratinocytes assessed as PDGFB mRNA levels at 1.96 uM after 6 hrs by qPCR analysis; type: functional; how it was run: as §2
# Fibroblast [12] = test: Effect on pro-inflammatory related gene expression in diabetic adult human primary fibroblasts assessed as IL6 mRNA levels at 9.81 uM after 6 hrs by qPCR analysis; type: functional
# How it was run: (§3)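 Primary human dermal fibroblasts (young or adult nondiabetic, adult diabetic donor) were treated for 6 h against a 0.1% DMSO solvent control. RNA from 320 000 cells per sample was measured by Fluidigm Biomark high-throughput qPCR. Values are fold change relative to solvent control, from four independent experiments, with SD. One-way ANOVA with Bonferroni post-test was applied.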
# Fibroblast [13] = test: Effect on chemokines related gene expression in diabetic adult human primary fibroblasts assessed as CCL2 mRNA levels at 1.96 uM after 6 hrs by qPCR analysis; type: functional
# Fibroblast [14] = test: Effect on chemokines related gene expression in diabetic adult human primary fibroblasts assessed as IL8 mRNA levels at 1.96 uM after 6 hrs by qPCR analysis; type: functional
# [15] = Effect on wound healing activity in non-diabetic adult human primary keratinocytes assessed as upregulation of IL1RA protein levels at 1.96 uM after 24 hrs by bead-based suspension array analysis; type: functional; conditions: Keratinocyte
# Fibroblast [16] = test: Effect on pro-inflammatory related gene expression in non-diabetic adult human primary fibroblasts assessed as IL6 mRNA levels at 9.81 uM after 6 hrs by qPCR analysis; type: functional
# Keratinocyte [17] = test: Effect on pro-inflammatory related gene expression in non-diabetic adult human primary keratinocytes assessed as PTGS2 mRNA levels at 1.96 uM after 6 hrs by qPCR analysis; type: functional
# Fibroblast [18] = test: Effect on antiinflammatory related gene expression in diabetic adult human primary fibroblasts assessed as SOCS3 mRNA levels at 1.96 uM after 6 hrs by qPCR analysis; type: functional; how it was run: as §1
# Keratinocyte [19] = test: Effect on pro-inflammatory related gene expression in diabetic adult human primary keratinocytes assessed as IL6 mRNA levels at 9.81 uM after 6 hrs by qPCR analysis; type: functional
# Keratinocyte [20] = test: Effect on cellular connection related gene expression in diabetic adult human primary keratinocytes assessed as CLDN4 mRNA levels at 9.81 uM after 6 hrs by qPCR analysis; type: functional
# Fibroblast [21] = test: Effect on pro-inflammatory related gene expression in non-diabetic young human primary fibroblasts assessed as PTGS2 mRNA levels at 9.81 uM after 6 hrs by qPCR analysis; type: functional
# Fibroblast [22] = test: Effect on chemokines related gene expression in non-diabetic young human primary fibroblasts assessed as WDR26 mRNA levels at 9.81 uM after 6 hrs by qPCR analysis; type: functional; how it was run: as §3
# Keratinocyte [23] = test: Effect on wound healing activity in non-diabetic adult human primary keratinocytes assessed as increase in soluble gp130 part of IL6 receptor protein levels at 1.96 uM after 24 hrs by bead-based suspension array analysis; type: functional
# Keratinocyte [24] = test: Effect on chemokines related gene expression in diabetic adult human primary keratinocytes assessed as IL8 mRNA levels at 1.96 uM after 6 hrs by qPCR analysis; type: functional
# Fibroblast [25] = test: Effect on adhesion molecules related gene expression in non-diabetic adult human primary fibroblasts assessed as VCAM1 mRNA levels at 9.81 uM after 6 hrs by qPCR analysis; type: functional
# How it was run: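 Dermal fibroblasts from nondiabetic adult and diabetic adult donors, exposed for 6 h at 1.96 or 9.81 μM. ICAM-1 and VCAM-1 mRNA measured by standard qRT-PCR, n = 3. Fold change versus 0.1% DMSO control, SD, one-way ANOVA with Bonferroni post-test.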
# Fibroblast [26] = test: Effect on chemokines related gene expression in non-diabetic young human primary fibroblasts assessed as WDR26 mRNA levels at 1.96 uM after 6 hrs by qPCR analysis; type: functional; how it was run: as §3
# Fibroblast [27] = test: Effect on chemokines related gene expression in non-diabetic young human primary fibroblasts assessed as IL8 mRNA levels at 1.96 uM after 6 hrs by qPCR analysis; type: functional; how it was run: as §3
# Keratinocyte [28] = test: Effect on growth factor related gene expression in non-diabetic adult human primary keratinocytes assessed as VEGFA mRNA levels at 9.81 uM after 6 hrs by qPCR analysis; type: functional; how it was run: as §2
# Fibroblast [29] = test: Effect on MMP1 mRNA expression levels in non-diabetic young human primary fibroblasts at 1.96 uM after 6 hrs by qPCR analysis; type: functional; how it was run: as §1
structure (smiles),measurement,setting,value
C=C(C)[C@@H]1CC[C@]2(CO)CC[C@]3(C)[C@H](CC[C@@H]4[C@@]5(C)CC[C@H](O)C(C)(C)[C@@H]5CC[C@]43C)[C@@H]12 [BETULIN],fold change (FC),Keratinocyte [1],1
same,fold change (FC),Keratinocyte [2],6.1
same,fold change (FC),Keratinocyte [3],16.2
same,fold change (FC),Fibroblast [4],3
same,fold change (FC),Keratinocyte [5],1.6
same,fold change (FC),Fibroblast [6],702
same,fold change (FC),Fibroblast [7],0.6
same,fold change (FC),Keratinocyte [8],1.3
same,fold change (FC),Keratinocyte [9],1.5
same,Activity,[10],Active
same,fold change (FC),Keratinocyte [11],1.2
same,fold change (FC),Fibroblast [12],5.3
same,fold change (FC),Fibroblast [13],3.7
same,fold change (FC),Fibroblast [14],10.8
same,Activity,[15],Active
same,fold change (FC),Fibroblast [16],246
same,fold change (FC),Keratinocyte [17],1
same,fold change (FC),Fibroblast [18],2
same,fold change (FC),Keratinocyte [19],26
same,fold change (FC),Keratinocyte [20],2.1
same,fold change (FC),Fibroblast [21],14.7
same,fold change (FC),Fibroblast [22],1.4
same,Activity,Keratinocyte [23],Active
same,fold change (FC),Keratinocyte [24],16.5
same,fold change (FC),Fibroblast [25],53.7
same,fold change (FC),Fibroblast [26],1.1
same,fold change (FC),Fibroblast [27],23.5
same,fold change (FC),Keratinocyte [28],1.7
same,fold change (FC),Fibroblast [29],0.8
